Hits are enriched below; roughly 6.6% of the tested compounds scored in any of these assays.
Ecoli tolC – growth inhibitors of E. coli tolC mutant, primary screen, strain BW25113 ΔtolC::kan, 384-well | actives 2.2% (n = 65,000) | OD615 | growth inhibition, % at 10 µM (by protocol);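 active = growth inhibition at or above a cutoff equal to the mean over every tested compound plus 3 SD, cut at about 60% in these data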;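 note: growth measured after 20 h incubation at 37 °C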
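System: E. coli ΔtolC::kan strain BW25113; Buffer or medium: LB broth supplemented with 50 µg/mL kanamycin; Compound: 10 µM final, single dose; Incubation: bacterial growth with compound for 20 h at 37 °C; Signal: A615 absorbance measurement; Evaluation: growth inhibition in percent.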
Ecoli WT expand – growth inhibitors of wild-type E. coli, primary screen, strain BW25113, expanded library, OD600. AID 710, 2007. actives 0.15% (n = 98,000). OD600 absorbance. growth inhibition, % at 100 µM;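 active = growth inhibition above about 50% at one test dose, limit read from the data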;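 note: growth measured after 20 h incubation at 37 °C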
Her2 expr inh – inhibitors of Her2 protein expression, primary screen, SKBR-3 cells, AlphaScreen, 66K library; Receptor tyrosine-protein kinase erbB-2 (Homo sapiens), P04626; SKBR-3 HER2 protein level, 18-24 h; active compounds read low; HER2 level % of control, % at 10 µM; actives 0.69% (n = 65,000); AID 645, 2007;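 active = HER2 level under 5% of the carrier-only control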;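 note: lower value means stronger loss of Her2 protein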
PostGolgi ctrl – growth inhibition of yeast control strain, primary screen, counter-screen for post-Golgi transport modulator project; efflux-deficient yeast background strain, growth absorbance A615, 16 h; inhibition, % at 10 µM; actives 5% (n = 98,000)
PostGolgi yeast – phenotypic screen on post-Golgi transport, primary screen. AID 739, 2007. inhibition, % at 10 µM. actives 0.9% (n = 98,000). post-Golgi transport phenotypic cell assay;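 note: yeast cells grown in 1536-well plates; yeast grown about 18 h at 30C before absorbance read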
A number is an active result; 0 = inactive; - = not tested or not shown. Cut-off read from the data, not from the text of the source, unless noted: active = inhibition above about 30%; inactive = the rest.

SMILES | Ecoli tolC | Ecoli WT expand | Her2 expr inh | PostGolgi ctrl | PostGolgi yeast
O=C(NCc1cccc(C(F)(F)F)c1)C1CC(c2c(Cl)cccc2Cl)=NO1 (configuration not stated) | - | 0 | - | 34 | 0
O=S(=O)(Nc1nc(-c2sccc2Cl)cs1)c1cc(Cl)ccc1Cl | - | 0 | - | 35 | 0
COc1ccc(S(=O)(=O)N2CCCN(Cc3cccc(F)c3)CC2)cc1 | 0 | 0 | 0 | 45.4 | 0
Cc1ccccc1Nc1nc(Nc2ccccc2C)nc(SC2=NCCS2)n1 | - | 0 | - | 0 | 0
Fc1ccccc1Nc1nc2ccccc2n2nnnc12 | - | 0 | - | 51 | 0
C=CCNc1oc(Cc2cccc3ccccc23)nc1C#N | 0 | 0 | 0 | 0 | 0
Cc1cc(C)c(C)c(S(=O)(=O)NCc2ccco2)c1C | 0 | 0 | 0 | 34 | 0
CCn1c(O)c(/C=N/n2cnnc2)sc1=S | 0 | 0 | 0 | 30.5 | 0
O=C1C(=O)N(CCCn2ccnc2)C(c2cccnc2)/C1=C(/O)c1ccc(Br)cc1 (configuration not stated) | 0 | - | 0 | - | -
N#Cc1ccccc1Cn1c(=O)n(C2CCCC2)c(=O)c2ccccc21 | - | 0 | - | 30.4 | 0
CCOC(=O)C(C(=O)Nc1ccccc1)C1CCCCC1 (configuration not stated) | 0 | 0 | 0 | 0 | 0
CC(=O)OCC1OC(Sc2cccc3cccnc23)C(OC(C)=O)C(OC(C)=O)C1OC(C)=O (configuration not stated) | - | 0 | - | 0 | 0
CCOC(=O)C1=C(CN2CCCCC2)NC(=O)NC1c1cc(C)ccc1C (configuration not stated) | - | 0 | - | 0 | 0
CCOc1ccc2oc(=O)cc(C)c2c1 | - | 0 | - | 36 | 0
O=C1NC2NC(=O)N(C(Cc3ccccc3)C(=O)O)C2N1 (configuration not stated) | 0 | 0 | 0 | 0 | 0
O=C1c2cnc3nc(SCc4ccccc4)nn3c2CC2c3ccccc3CCN12 (configuration not stated) | - | 0 | - | 95.8 | 68.4
Fc1cccc(Nc2nc3ccccc3n3nnnc23)c1 | - | 0 | - | 0 | 0
COC(=O)CCc1c(C)[nH]c(C(=O)OCc2ccccc2)c1C | 0 | 0 | 0 | 31 | 0
COc1ccc(NC(C)=O)cc1NC(=O)CN1CCN(S(=O)(=O)c2ccc(C(C)C)cc2)CC1 | 0 | 0 | 0 | 0 | 0
CCCCC(=O)NC1(C(F)(F)F)C(=O)N(CC(C)C)C2=C1C(=O)CC(C)(C)C2 (configuration not stated) | - | 0 | - | 31.0 | 0
CC(=O)N1CCN=C1SCc1ccc(C)cc1 | 0 | 0 | 0 | 0 | 0
CC(=O)Nc1cccc(NC(=O)CSc2nnc(Cc3cccn3C)n2-c2ccc(C)cc2)c1 | 0 | 0 | 0 | 0 | 0
O=C(Cn1c(CN2CCCCC2)nc2ccccc2c1=O)NCc1ccco1 | 0 | 0 | 0 | 0 | 0
Cc1nn(Cc2c(F)c(F)c(F)c(F)c2F)c(C)c1NC(=O)c1c([N+](=O)[O-])cnn1C | - | 0 | - | 0 | 0
O=S(=O)(Nc1cccc2ncccc12)c1cccs1 | 99 | 0 | -7.3 | 0 | 0
SMILES | Ecoli tolC | Ecoli WT expand | Her2 expr inh | PostGolgi ctrl | PostGolgi yeast
Cc1cc(OCC(F)(F)C(F)(F)C(F)(F)C(F)(F)C(F)(F)C(F)F)nc(N)n1 | - | 0 | - | 0 | 37.0
Cc1ccc(-c2noc(CCC(=O)N3CCCc4ccccc43)n2)cc1 | 92 | 0 | 0 | 0 | 0
CCOc1ccccc1N(CC(=O)N1CCOCC1)S(=O)(=O)c1ccccc1 | 0 | 0 | -21 | 0 | 0
COc1cccc(/C=N/n2c(C)nc3ccccc3c2=O)c1O | 0 | 0 | 0 | 0 | 0
COc1ccc(C(=O)N2c3cc4c(cc3C(C)=CC2(C)C)OCO4)cc1 | 74 | 0 | 0 | 0 | 0
COc1ccc(-n2c(SCC(=O)Nc3ccccc3)nc3c(c2=O)SCC3)cc1 | 0 | 0 | 0 | 40.3 | 0
C=C(C)n1c(=O)[nH]c2ccccc21 | 0 | 0 | 0 | 0 | 0
O=C(CN1CCNCC1)Nc1ccc(Oc2ccccc2)cc1 | - | 0 | - | 39 | 0
O=C(c1ccccc1)c1cccc(NC(=O)C2CC2)c1 | - | 0 | - | 0 | 0
COc1ccc(C2CC(=O)N3CN(c4ccccc4F)CSC3=C2C#N)cc1OC (configuration not stated) | 0 | 0 | 0 | 0 | 0
COc1ccc2sc(NC(=O)CC(C)C)nc2c1 | 0 | 0 | -19 | 0 | 0

Assay outcomes (PubChem BioAssay)
